Where two headings read alike, the source gives them in different places.
Tests used:
Aβ = conditions: cited from earlier work
[1] = cited from earlier work
[2] = Lipophilicity, n-octanol/phosphate buffer partition coefficient; type: physicochemical; conditions: n-octanol/phosphate buffer 0.1 mol/L, pH 7.4; mean of two batches in triplicate
[3] = Stability in the final formulation; type: physicochemical; conditions: 6 h, room temperature
Procedure, shortened: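 Three samples of the formulated tracer, a filtered ethanol/saline formulation with phosphate and Tween 80, were held at room temperature. Each was analysed at 0, 1, 2, 3, 4, 5 and 6 h by radio-HPLC on C18 with MeCN:H2O 75:25 at 1 mL/min, using UV 215 nm and gamma detectors. Radiochemical purity was taken as the tracer peak area relative to total radioactivity.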

Stability in plasma = type: in vitro ADME, human; conditions: 2 h incubation at 37 °C
Protein binding assay = type: in vitro ADME; conditions: human plasma, gel filtration
Procedure, shortened: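 Human plasma (1 mL) with 100 μL radiotracer was incubated at 37 °C for 120 min. At 30, 60 and 120 min, 50 μL was applied to pre-spun G-50 size-exclusion spin columns, left 2 min, and centrifuged 2 min at 3300 rpm, 4 °C. Column (free) and eluate (bound) activity were gamma-counted. The blank used 0.1 M phosphate buffer instead of plasma, at 120 min.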

Aβ plaques = Aβ plaques (Homo sapiens, UniProt P05067); assay: In vitro binding assays with Aβ plaques; design: species or system 3xTg-AD mice
[4] = Biodistribution study and non-compartmental pharmacokinetics; type: in vivo, Balb/C mice; conditions: i.v.
Procedure, shortened: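 Thirty healthy male Balb/C mice (10-12 weeks, 28.5±2.0 g) in 6 groups of 5 received 20-40 MBq i.v. via lateral tail vein. Blood was collected and mice were killed at 5, 15, 30, 45, 70 and 180 min. Organs were removed, washed with saline, dried and weighed, and radioactivity was well-counted. Plasma PK parameters came from non-compartmental analysis, reported as mean and standard deviation.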

C57BL/6 mice = assay: PET/CT imaging, control healthy mice; type: in vivo; conditions: wild-type mice, i.v.
Procedure, shortened: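 Male C57BL/6 controls (aged 13 months), anaesthetised with 4-5% isoflurane (1-2% maintenance), received 30-37 MBq via lateral tail vein. Dynamic PET ran 120 min, framed 10x2 min, 5x5 min and 5x15 min, with CT at 45 kVp for anatomy. Decay-corrected PET was fused with CT and an MRI mouse brain template holding predefined brain regions of interest.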

APPSwe/PS1dE9 mice = assay: PET/CT imaging, transgenic mice; type: in vivo; conditions: static PET at 30 min, n=3, no statistical significance
Procedure, shortened: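 Male APPSwe/PS1dE9 transgenic mice (aged 12 months) and male C57BL/6 controls (aged 13 months) under isoflurane received 30-37 MBq i.v. via tail vein. PET/CT images were fused with a brain-template atlas to give regional values. In static images, regional SUV was normalised to brain stem (n=3). Transgenic and control regions were compared by Student's t-test, α=0.05.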

[5] = brain serial sections of 3xTg-AD mice
[6] = plasma of healthy Balb/C male mice, NCA

Sequence of Aβ plaques (P05067 672-713): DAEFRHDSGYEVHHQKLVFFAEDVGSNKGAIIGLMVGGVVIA

In the case of CNc1ccc(/C=C/c2ccc(OCCOCCOCCF)cc2)cc1 [[^18F]Florbetaben, BAY94-9172], the Kd (Aβ; AD brain homogenates ref 60) is given as 16 nM and the “Log P” value [1] is given as 2.41 [65].
In the case of COc1ccc2cc(CCC[18F])ccc2c1 [[^18F]Amylovis, 2-(3-[^18F]fluoropropyl)-6-methoxynaphthalene], the “log Poct/PBS” value [2] is reported as 2.46 ± 0.06, the “stability (radiochemical purity) of final formulation” value [3] is reported as “did not significantly change” and the “stability in fresh human plasma” value (Stability in plasma) is reported as “not degraded”. The “plasma protein binding (PPB)” value (Protein binding assay) was “high PPB percentage”, the Kd (Aβ plaques) was 0.16 nM and the Bmax (Aβ plaques; [5]) was 119.4 nM. For the same compound, the “fold higher BP than [^11C]PIB” value (Aβ plaques; [5]) was 3 folds, the “fold higher affinity for Aβ plaques compared with [^11C]PIB” value (Aβ plaques; [5]) was 6 fold and the bone uptake ([4]; healthy Balb/C mice) was “relatively high bone uptake”. The “uptake in kidneys and liver” value ([4]; healthy Balb/C mice) was “high uptake values”, the “brain uptake (washout/clearance)” value ([4]; healthy Balb/C mice, 60 min) was 0.11±0.03 %ID/g and the “T1/2 (plasma)” value [4, 6] was 37 ± 10 min. The Vss [4, 6] was 10.3 ± 2.9 mL, the Vss/kg [4, 6] was 0.372 ± 0.11 L/kg and the “time of maximum activity in brain (dynamic PET)” value (C57BL/6 mice) was 2 min. For the same compound, the “uptake in cortex, transgenic vs control healthy mice (SUVr to brain stem)” value (APPSwe/PS1dE9 mice) was “slightly incremented uptake”.
In the case of CNc1ccc(-c2nc3ccc(O)cc3s2)cc1F [[^18F]Flutemetamol, GE-067], the Kd (Aβ; AD brain homogenates ref 59) is given as 6.7 nM and the “Log P” value [1] is given as 1.7 [64].
For CNc1ccc(/C=C/c2ccc(OCCOCCOCCF)nc2)cc1 [[^18F]Florbetapir, AV-45], the Kd (Aβ; AD brain homogenates ref 62) is given as 3.72 nM.

Reference: PMC6463402 (Current Radiopharmaceuticals, 2019)
